{"data": "Results of several laboratories", "target": "Tyrosine-protein kinase BTK (BTK, Homo sapiens, UniProt Q06187)"}
{"SMILES": "CC(C)(C)c1cc(C=C(C#N)C#N)cc(Br)c1O", "assay": "enzyme activity, inhibitor", "conditions": "0.5 µM", "endpoint": "remaining activity", "result": "101%"}
{"SMILES": "Nc1ncc(-c2nc(N3CCOCC3)nc(N3CCOCC3)n2)c(C(F)F)n1", "assay": "binding, competition with immobilised ligand", "conditions": "10 µM", "endpoint": "remaining binding", "result": "26%"}
{"SMILES": "Cc1nn(C)cc1-c1nc2c(N3CCN(Cc4ccc(Cl)cc4)CC3)c(Cl)cnc2[nH]1", "assay": "binding, competition with immobilised ligand", "conditions": "1 µM", "endpoint": "remaining binding", "result": "100%"}
{"SMILES": "O=c1[nH]c2ccccc2n1C1CCN(Cc2ccc(-c3[nH]c4cc5ncnc5cc4nc3-c3ccccc3)cc2)CC1", "assay": "cell-free assay", "conditions": "0.5 µM", "endpoint": "remaining signal", "result": "98.4%"}
{"SMILES": "N#CC1(c2ccccn2)CCN(Cc2cc(C(=O)O)c(=O)n3ccccc23)CC1", "assay": "cell-free assay, competition with immobilised ligand", "conditions": "1 µM", "endpoint": "remaining binding", "result": "100%"}
{"SMILES": "C#Cc1n[nH]c2c(-c3cn(C(C)c4ccccn4)c(=O)[nH]c3=O)cc(F)cc12 (centres unmarked)", "assay": "enzyme activity, inhibitor", "conditions": "1 µM", "endpoint": "inhibition", "result": "1.7%"}
{"SMILES": "COc1ncccc1-c1cnn2ccc(N3CCN(C(=O)OC(C)C)CC3)nc12", "assay": "binding, competition with immobilised ligand", "conditions": "1 µM", "endpoint": "remaining binding", "result": "68%"}
{"SMILES": "Cn1cncc1[C@@](O)(COc1ccc(C#N)cc1-c1ccc(OC(F)(F)F)cc1)c1ccc(C#N)cc1", "assay": "cell-free assay, competition with immobilised ligand", "conditions": "1 µM", "endpoint": "remaining binding", "result": "82%"}
